ChEMBL document CHEMBL4145677, “Insights into the Mechanism of Antimicrobial Activity of Seven-Residue Peptides” (J Med Chem, 2018)
Calls of active or inactive are those of the source. The calls are words filed in the database; no cut-off is given here.

Experiments:
Escherichia coli [1] = test: Antimicrobial activity against Escherichia coli DH5[alpha] incubated for 4 hrs by microdilution broth assay; type: functional
How it was run: (§1)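 Bacteria grown in nutrient broth at 310K. Mid-log cells washed thrice and resuspended in 10 mM phosphate buffer pH 7.4 at 10^5 CFU/mL. Exposed to peptide 1–100 µM for 4 h at 310K, then medium added and grown overnight with shaking. Growth read at A630, normalized to 10 µM polymyxin B control. MIC90% is the concentration giving 90% growth inhibition; triplicates.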

Pseudomonas aeruginosa = test: Antimicrobial activity against Pseudomonas aeruginosa incubated for 4 hrs by microdilution broth assay; type: functional; how it was run: as §1
Klebsiella pneumoniae = test: Antimicrobial activity against Klebsiella pneumoniae incubated for 4 hrs by microdilution broth assay; type: functional; how it was run: as §1
Salmonella typhi = test: Antimicrobial activity against Salmonella typhi Ty2 incubated for 4 hrs by microdilution broth assay; type: functional, Salmonella enterica subsp. enterica serovar Typhi str. Ty2; conditions: Salmonella enterica
Staphylococcus aureus = test: Antimicrobial activity against Staphylococcus aureus incubated for 4 hrs by microdilution broth assay; type: functional; how it was run: as §1
Candida albicans [2] = test: Antimicrobial activity against Candida albicans incubated for 4 hrs by microdilution broth assay; type: functional
How it was run: as §1, with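 “Yeasts” for “Bacteria”, “YPDU” for “nutrient broth”, “301K.” for “310K.”, “301K,” for “310K,”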

Cryptococcus neoformans [3] = test: Antimicrobial activity against Cryptococcus neoformans var. grubii incubated for 4 hrs by microdilution broth assay; type: functional
How it was run: as §1, with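 “Yeasts” for “Bacteria”, “YPDU” for “nutrient broth”, “301K.” for “310K.”, “301K,” for “310K,”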

Candida albicans [4] = test: Antimicrobial activity against Candida albicans assessed as induction of microbial killing in presence of 150 mM NaCl measured after overnight recovery by microdilution broth assay; type: functional
How it was run: (§2)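 Washed mid-log cells in 10 mM phosphate buffer pH 7.4 with 150 mM NaCl, 10^5 CFU/mL; C. albicans grown in YPDU. Peptide 1–100 µM, 4 h at 301K, then medium added and grown overnight with shaking; A630 read. Polymyxin B 10 µM positive control; percent killing reported as MIC50%; triplicates.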

Cryptococcus neoformans [5] = test: Antimicrobial activity against Cryptococcus neoformans var. grubii assessed as induction of microbial killing in presence of 150 mM NaCl measured after overnight recovery by microdilution broth assay; type: functional; how it was run: as §2
Erythrocyte = test: Hemolytic activity in human erythrocytes at 1 to 200 uM after 4 hrs by; type: ADME, cell-based
How it was run: (§3)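 Fresh EDTA-anticoagulated human blood; erythrocytes washed thrice in PBS pH 7.4, 2×10^8 cells/mL, mixed with equal volume of peptide up to 200 µM, shaken at 310K for 1 h and 4 h. Supernatant absorbance at 414 nm measured, normalized to 2% Triton X-100 as 100% lysis; triplicates.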

[6] = Hemolytic activity in human erythrocytes assessed as heme release at 1 to 200 uM after 4 hrs by; type: ADME, cell-based, Erythrocyte; conditions: read-out: Activity; how it was run: as §3
HEK293 [7] = test: Toxicity in HEK293 cells assessed as reduction in cell viability at 2 to 100 uM incubated for 24 hrs by MTT assay; type: cell-based; conditions: human, hek293, 24 h
How it was run: (§4)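 HEK-293 cells kept in DMEM with 10% FBS and 1% penicillin/streptomycin, 310K, 5% CO2. Seeded at 10^4 cells/well and grown overnight, then exposed to peptide 0–100 µM for 24 h. MTT at 0.3 mg/mL for 3 h, formazan dissolved in DMSO, read at 570 nm; triplicates.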

HEK293 [8] = test: Toxicity in HEK293 cells assessed as reduction in cell viability at =>100 uM incubated for 24 hrs by MTT assay; type: cell-based; conditions: human, hek293, 24 h; how it was run: as §4
Lipid bilayer [9] = test: Induction of cell permeabilization in calcein-entrapped 3:1 DOPE/DOPG large unilamellar vesicles by calcein leakage assay
How it was run: (§5)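 LUVs of DOPE/DOPG 3:1 loaded with 70 mM calcein in 10 mM Tris pH 7.4, extruded through 100-nm filters, free dye removed by spin column. Liposomes at 20 µM in 10 mM Tris, 100 mM NaCl pH 7.4, 298K. Peptide added stepwise; emission at 520 nm read 5 min after each addition. Leakage = (F−Fo)/(FT−Fo)×100, with 0.1% Triton X-100 as FT; triplicates.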

Lipid bilayer [10] = test: Induction of cell permeabilization in calcein-entrapped 3:1 DOPE/DOPG large unilamellar vesicles at 30 uM by calcein leakage assay; how it was run: as §5
Lipid bilayer [11] = test: Induction of cell permeabilization in calcein-entrapped 3:1 DOPE/DOPG large unilamellar vesicles at 50 uM measured over period of 7200 secs by calcein leakage assay
How it was run: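 Calcein-loaded 3:1 DOPE/DOPG LUVs, 20 µM in 10 mM Tris, 100 mM NaCl pH 7.4, exposed to 50 µM peptide. Emission at 520 nm followed over time at 298K, with a liposome-only control monitored for 2 h.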

Lipid bilayer [12] = test: Induction of cell permeabilization in calcein-entrapped 3:1 DOPE/DOPG large unilamellar vesicles at 1 to 50 uM by calcein leakage assay; how it was run: as §5
Escherichia coli [13] = test: Induction of bacteriolysis in Escherichia coli DH5[alpha] assessed as induction of cell wall shrinkage at 1 to 5 times MIC90 by scanning electron microscopy; type: functional, organism-based
Escherichia coli [14] = test: Induction of bacteriolysis in Escherichia coli DH5[alpha] assessed as induction of intracellular material leakage at 1 to 5 times MIC90 by scanning electron microscopy; type: functional, organism-based
Escherichia coli [15] = test: Induction of bacteriolysis in Escherichia coli DH5[alpha] assessed as induction of distorted cell morphology at 1 times MIC90 by scanning electron microscopy; type: functional, organism-based
Escherichia coli [16] = test: Induction of bacteriolysis in Escherichia coli DH5[alpha] assessed as induction of dents and membrane blebbing at 1 times MIC90 by scanning electron microscopy; type: functional, organism-based
Escherichia coli [17] = test: Induction of bacteriolysis in Escherichia coli DH5[alpha] assessed as induction of non-uniform cell debris with leaked intracellular material at 5 times MIC90 by scanning electron microscopy; type: functional, organism-based
Cryptococcus neoformans [18] = test: Induction of cell membrane permeabilization in Cryptococcus neoformans var. grubii at 0.5 mM by […] cell NMR spectroscopy; type: functional, organism-based
Cryptococcus neoformans [19] = test: Induction of cell death in Cryptococcus neoformans var. grubii at 0.5 mM after 1 hr by […] cell NMR spectroscopy; type: functional, organism-based
Cryptococcus neoformans [20] = test: Induction of cell membrane permeabilization in Cryptococcus neoformans var. grubii assessed as release of metabolites at 0.5 mM by […] cell NMR spectroscopy; type: functional, organism-based
[21] = Binding affinity to SDS by circular dichroism spectroscopy
How it was run: (§6)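 Far-UV CD, 250–190 nm, 1-mm quartz cuvette, 100 nm/min, 0.5 nm interval, 3 scans averaged, 298K. Peptide at 25 µM final in deionized water or with 30 mM SDS or DPC micelles.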

[22] = Binding affinity to DPC micelle by circular dichroism spectroscopy; how it was run: as §6
[23] = Binding affinity to d25-SDS micelles by 1H NMR spectroscopy
[24] = Binding affinity to SDS micelle in presence of MnCl2 by PRE NMR spectroscopy
[25] = Binding affinity to DPC micelle in presence of MnCl2 by PRE NMR spectroscopy
Escherichia coli [26] = test: Induction of bacteriolysis in Escherichia coli DH5[alpha] assessed as induction of morphological changes at 100 uM by scanning electron microscopy; type: functional, organism-based
Cryptococcus neoformans [27] = test: Induction of cell membrane permeabilization in Cryptococcus neoformans var. grubii at 0.5 mM after 2 hrs by […] cell NMR spectroscopy; type: functional, organism-based
Cryptococcus neoformans [28] = test: Induction of cell death in Cryptococcus neoformans var. grubii at 0.5 mM after 2 hrs by […] cell NMR spectroscopy; type: functional, organism-based
Cryptococcus neoformans [29] = test: Induction of cell membrane permeabilization in Cryptococcus neoformans var. grubii assessed as release of metabolites at 0.5 mM after 2 hrs by […] cell NMR spectroscopy; type: functional, organism-based

Substance | MIC90 (Escherichia coli [1]) | MIC90 (Pseudomonas aeruginosa) | MIC90 (Klebsiella pneumoniae) | MIC90 (Salmonella typhi) | MIC90 (Staphylococcus aureus) | MIC90 (Candida albicans [2]) | MIC90 (Cryptococcus neoformans [3]) | MIC50 (Candida albicans [4]) | MIC50 (Cryptococcus neoformans [5]) | Activity (Erythrocyte) | hemolysis at 4 h, up to 200 µM [6] | Activity (HEK293 [7]) | Activity (HEK293 [8]) | Activity (Lipid bilayer [9]) | Activity (Lipid bilayer [10]) | Activity (Lipid bilayer [12]) | Activity (Escherichia coli [13]) | Activity (Escherichia coli [14]) | Activity (Escherichia coli [15]) | Activity (Escherichia coli [16]) | other results
H-LRWLRRL-NH2 | 10 µM | 10 µM | 15 µM | 7.5 µM | 50 µM | 50 µM | 15 µM | 25 µM | 25 µM | Non-Toxic | < 10% | Non-Toxic | < 10% | Dose-dependent effect | 45% | 57% | Active | Active | Active | Active | Activity (Lipid bilayer [11]): Active; Activity (Escherichia coli [17]): Active; Activity (Cryptococcus neoformans [18]): Active; Activity (Cryptococcus neoformans [19]): Active; Activity (Cryptococcus neoformans [20]): Active; Activity [21]: inactive; Activity [22]: inactive; Activity [23]: Active; Activity [24]: inactive; Activity [25]: inactive
H-LKWLKKL-NH2 | 50 µM | 50 µM | 50 µM | 15 µM | 50 µM | 50 µM | 25 µM | 50 µM | 50 µM | Non-Toxic | < 10% | Non-Toxic | < 10% | Dose-dependent effect | 27% | 37% | Active | Active | Active | Active | Activity (Escherichia coli [17]): Active; Activity (Cryptococcus neoformans [18]): Active; Activity (Cryptococcus neoformans [19]): Active; Activity (Cryptococcus neoformans [20]): Active; Activity [21]: inactive; Activity [22]: inactive; Activity [23]: Active; Activity [24]: Active; Activity [25]: inactive
H-LKLLRKL-OH |  |  |  |  |  |  |  |  |  |  |  |  |  |  |  |  |  |  |  |  | Activity (Escherichia coli [26]): inactive; Activity (Cryptococcus neoformans [27]): inactive; Activity (Cryptococcus neoformans [28]): inactive; Activity (Cryptococcus neoformans [29]): inactive
